Values after ≈ are worked out from the molar mass of the structure shown.
Key:
EA.hy 926 [1] = assay: Effect on oxidative stress in human EAhy926 cells assessed as intracellular ROS level at 1 uM after overnight incubation by DCFH-DA staining based fluorescence assay relative to control; type: functional
Outline: (§1)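 Cells grown in DMEM+glutamax, 1% NEAA, 1% P/S, 10% FBS; seeded 20000/well, treated at confluency overnight in serum-free medium, DMSO under 0.1% final. Loaded with 20 μM DCFH-DA 30 min at 37 °C, 10% CO2; washed, phenol red-free medium 1 h, then serum-free medium; fluorescence ex 485/em 535 nm. Percent of untreated; two-tailed unequal-variance t-test, n≥6.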

[2] = Antioxidant activity assessed as inhibition of DPPH radical activity at 1 uM measured after 30 mins under dark conditions by spectrophotometric analysis relative to control; type: functional
HT-29 [3] = assay: Effect on oxidative stress in human HT-29 cells assessed as intracellular ROS level at 10 uM after overnight incubation by DCFH-DA staining based fluorescence assay relative to control; type: functional; outline: as §1
[4] = Growth inhibition of CHOK1 cells measured after 72 hrs by SRB assay; type: functional, cell-based; conditions: Cricetulus griseus, CHO-K1, 72 h
Outline: (§2)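 20000 cells/well treated after 1 day at 1, 5, 10, 25 μM, serum-free, for 3 days. Fixed with 50% TCA 1 h at 4 °C, stained 30 min with 0.4% sulforhodamine B in 1% acetic acid, rinsed with 1% acetic acid, dye dissolved in 10 mM Tris, absorbance 490 nm; triplicate; IC50 derived.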

[5] = Growth inhibition of differentiated human Caco2 cells measured after 72 hrs by SRB assay; type: cell-based; conditions: Caco-2, 72 h; outline: as §2
EA.hy 926 [6] = assay: Effect on oxidative stress in human EAhy926 cells assessed as intracellular ROS level at 10 uM after overnight incubation by DCFH-DA staining based fluorescence assay relative to control; type: functional; outline: as §1
CHO [7] = assay: Effect on oxidative stress in CHO cells assessed as intracellular ROS level at 10 uM after overnight incubation by DCFH-DA staining based fluorescence assay relative to control; type: functional, Cricetulus griseus; outline: as §1
Caco-2 [8] = assay: Effect on oxidative stress in undifferentiated human Caco2 cells assessed as intracellular ROS level at 1 uM after overnight incubation by DCFH-DA staining based fluorescence assay relative to control; type: functional; outline: as §1
[9] = Growth inhibition of human HT-29 cells assessed as mitochondrial activity measured after 72 hrs by MTT assay; type: functional, cell-based; conditions: HT-29, 72 h
Outline: (§3)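 Seeded 20000 cells/well in DMEM+glutamax, NEAA, P/S, FBS; after 1 day treated 1, 5, 10, 25 μM in serum-free medium (DMSO under 0.1%) for 3 days. MTT (5 mg/ml in PBS) 2 h at 37 °C, 10% CO2 in dark; formazan dissolved in DMSO, absorbance 570 nm; triplicate; IC50 derived.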

CHO [10] = assay: Effect on oxidative stress in CHO cells assessed as intracellular ROS level at 1 uM after overnight incubation by DCFH-DA staining based fluorescence assay relative to control; type: functional, Cricetulus griseus; outline: as §1
[11] = Growth inhibition of CHOK1 cells assessed as mitochondrial activity measured after 72 hrs by MTT assay; type: functional, cell-based; conditions: Cricetulus griseus, CHO-K1, 72 h; outline: as §3
Caco-2 [12] = assay: Effect on oxidative stress in undifferentiated human Caco2 cells assessed as intracellular ROS level at 10 uM after overnight incubation by DCFH-DA staining based fluorescence assay relative to control; type: functional; outline: as §1
HT-29 [13] = assay: Effect on oxidative stress in human HT-29 cells assessed as intracellular ROS level at 1 uM after overnight incubation by DCFH-DA staining based fluorescence assay relative to control; type: functional; outline: as §1
[14] = Growth inhibition of undifferentiated human Caco2 cells assessed as mitochondrial activity measured after 72 hrs by MTT assay; type: functional, cell-based; conditions: Caco-2, 72 h; outline: as §3
[15] = Antioxidant activity assessed as trolox equivalent of ferric ion reducing activity using Fe3+-TPTZ by measuring Fe2+-TPTZ formation after 4 mins by UV-vis spectrophotometry based FRAP assay; type: functional
Outline: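 FRAP reagent: 300 mM acetate buffer, 10 mM TPTZ in ethanol and 20 mM FeCl3 (in dilute HCl) combined 10:1:1, TPTZ and iron freshly made. Sample mixed 1:9 with reagent; absorbance 593 nm after 4 min. Expressed as trolox equivalents per μM from slope of linear plot versus analog concentration.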

[16] = Growth inhibition of human EAhy926 cells assessed as mitochondrial activity measured after 72 hrs by MTT assay; type: cell-based; conditions: EA.hy 926, 72 h; outline: as §3
[17] = Growth inhibition of human EAhy926 cells measured after 72 hrs by SRB assay; type: cell-based; conditions: EA.hy 926, 72 h; outline: as §2
[18] = Growth inhibition of differentiated human Caco2 cells assessed as mitochondrial activity measured after 72 hrs by MTT assay; type: cell-based; conditions: Caco-2, 72 h; outline: as §3
[19] = Growth inhibition of undifferentiated human Caco2 cells measured after 72 hrs by SRB assay; type: functional, cell-based; conditions: Caco-2, 72 h; outline: as §2
[20] = Solubility of the compound in serum-free DMEM assessed as compound concentration required for crystal formation measured after 1 day by microscopic analysis; type: physicochemical; conditions: 24 h
Outline: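 Compound at 0, 0.5, 1, 5, 10, 25 and 50 μM in serum-free DMEM incubated 1 day at 37 °C, 10% CO2, then examined for crystal formation.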

[21] = Growth inhibition of human HT-29 cells measured after 72 hrs by SRB assay; type: functional, cell-based; conditions: HT-29, 72 h; outline: as §2

solubility [20] [µM] | SMILES | Activity (EA.hy 926 [1]) [%] | inhibition [2] [%] | Activity (HT-29 [3]) [%] | IC50 [4] [µM] | IC50 [5] [µM] | Activity (EA.hy 926 [6]) [%] | Activity (CHO [7]) [%] | Activity (Caco-2 [8]) [%] | IC50 [9] [µM] | Activity (CHO [10]) [%] | IC50 [11] [µM] | Activity (Caco-2 [12]) [%] | Activity (HT-29 [13]) [%] | IC50 [14] [µM] | Activity [15] [µMequiv/µM] | IC50 [16] [µM] | IC50 [17] [µM] | IC50 [18] [µM] | IC50 [19] [µM] | further results
25 (≈ 7.71 µg/mL) | O=C(/C=C/c1ccc(O)cc1)CC(=O)/C=C/c1ccc(O)cc1 [BISDEMETHOXYCURCUMIN] | 92 | 0.02 | 69 | > 25 | > 25 | 103 | 105 | 98 | > 25 | 101 | > 25 | 83 | 75 | > 25 | 0.28 | > 25 | > 25 | > 25 | > 25 | IC50 [21]: > 25 µM
25 (≈ 11.2 µg/mL) | CC(=O)Oc1ccc(/C=C/C(=O)/C=C(/C=C/c2ccc(OC(C)=O)cc2)NCC(C)C)cc1 | 60 | 0 | 99 | > 25 | > 25 | 53 | 142 | 102 | 13.7 | 152 | > 25 | 85 | 92 | > 25 | 0.01 | > 25 | > 25 | > 25 | > 25 | IC50 [21]: 22.6 µM
25 (≈ 9.09 µg/mL) | CC(C)CNC(=C\C(=O)/C=C/c1ccc(O)cc1)/C=C/c1ccc(O)cc1 | 100 | 0.02 | 75 | 23.7 | > 25 | 119 | 97 | 100 | 20.1 | 109 | 17.9 | 82 | 77 | 23 | 0.19 | > 25 | > 25 | > 25 | 18.5 | IC50 [21]: 22.5 µM
25 (≈ 10.2 µg/mL) | C=CCNC(=C\C(=O)/C=C/c1ccc(O)c(OC)c1)/C=C/c1ccc(O)c(OC)c1 | 124 | 0.1 | 84 | > 25 | > 25 | 267 | 104 | 89 | > 25 | 115 | 7.4 | 76 | 99 | > 25 | 1.14 | > 25 | > 25 | > 25 | > 25 | IC50 [21]: 24.6 µM
25 (≈ 10.6 µg/mL) | COc1cc(/C=C/C(=O)/C=C(/C=C/c2ccc(O)c(OC)c2)NCC(C)C)ccc1O | 83 | 0.09 | 92 | > 25 | > 25 | 100 | 118 | 91 | 24.5 | 104 | > 25 | 74 | 91 | > 25 | 0.89 | > 25 | > 25 | > 25 | > 25 | IC50 [21]: 24 µM

Further lines, the compound ahead of its results:

SMILES | solubility [20] [µM] | Activity (EA.hy 926 [1]) [%] | inhibition [2] [%] | Activity (HT-29 [3]) [%] | IC50 [4] [µM] | IC50 [5] [µM] | Activity (EA.hy 926 [6]) [%] | Activity (CHO [7]) [%] | Activity (Caco-2 [8]) [%] | IC50 [9] [µM] | Activity (CHO [10]) [%] | IC50 [11] [µM] | Activity (Caco-2 [12]) [%] | Activity (HT-29 [13]) [%] | IC50 [14] [µM] | Activity [15] [µMequiv/µM] | IC50 [16] [µM] | IC50 [17] [µM] | IC50 [18] [µM] | IC50 [19] [µM] | further results
CCCCNC(=C\C(=O)/C=C/c1ccc(O)c(OC)c1)/C=C/c1ccc(O)c(OC)c1 | 5 (≈ 2.12 µg/mL) | 110 | 0.08 | 98 | 20.4 | > 25 | 439 | 110 | 91 | 19.7 | 129 | 7 | 83 | 99 | > 25 | 1.29 | > 25 | > 25 | > 25 | 23.8 | IC50 [21]: 21.2 µM
COc1cc(/C=C/C(=O)CC(=O)/C=C/c2ccc(OC(C)=O)c(OC)c2)ccc1OC(C)=O | 0.5 (≈ 0.226 µg/mL) | 114 | 0 | 76 | > 25 | > 25 | 189 | 112 | 93 | > 25 | 128 | > 25 | 90 | 79 | > 25 | 0.03 | > 25 | > 25 | > 25 | > 25 | IC50 [21]: > 25 µM
COc1cc(/C=C/C(=O)/C=C(/C=C/c2ccc(OC(C)=O)c(OC)c2)NC2CCCCC2)ccc1OC(C)=O | 5 (≈ 2.67 µg/mL) | 101 | 0.01 | 94 | > 25 | > 25 | 113 | 122 | 89 | > 25 | 89 | 10.1 | 62 | 96 | 9.7 | 0.04 | > 25 | > 25 | > 25 | 4.4 | IC50 [21]: > 25 µM
CCC(C)NC(=C\C(=O)/C=C/c1ccc(O)c(OC)c1)/C=C/c1ccc(O)c(OC)c1 (stereo unspecified) | 50 (≈ 21.2 µg/mL) | 85 | 0.13 | 90 | > 25 | > 25 | 184 | 112 | 91 | > 25 | 107 | > 25 | 66 | 99 | > 25 | 1.08 | > 25 | > 25 | > 25 | > 25 | IC50 [21]: 22.3 µM
COc1cc(/C=C/C(=O)/C=C(/C=C/c2ccc(O)c(OC)c2)NC2CCCCC2)ccc1O | 25 (≈ 11.2 µg/mL) | 91 | 0.13 | 74 | > 25 | > 25 | 191 | 122 | 88 | > 25 | 137 | 24.7 | 63 | 80 | > 25 | 0.83 | > 25 | > 25 | > 25 | 5.1 | IC50 [21]: > 25 µM
CCC(C)NC(=C\C(=O)/C=C/c1ccc(OC(C)=O)c(OC)c1)/C=C/c1ccc(OC(C)=O)c(OC)c1 (stereo unspecified) | 5 (≈ 2.54 µg/mL) | 68 | 0 | 89 | > 25 | > 25 | 105 | 92 | 95 | > 25 | 88 | > 25 | 86 | 92 | > 25 | 0 | > 25 | > 25 | > 25 | 24 | IC50 [21]: > 25 µM
